# Measured values from PMC13334530 (Nature neuroscience, 2026).
# Columns and labels:
# [1] = system: Tau phosphorylation at S202/T205; assay: Immunohistochemistry; assay type: in vivo, mouse; settings: stereotactic injection, 72 hours, versus contralateral control
# [2] = system: Tau phosphorylation at S202/T205; assay: Immunocytochemistry for phosphorylated Tau in primary neurons; assay type: cell-based, mouse; settings: primary hTau-KI hippocampal neurons, 12 hours
# sarkosyl-insoluble Tau [3] = assay: Sarkosyl fractionation of primary neurons, Tau immunoblot; assay type: cell-based, mouse; settings: 12 hours; for Tau aggregation (sarkosyl-insoluble Tau) in primary neurons: Epoxomicin, MG132, iBEp 1 μM, Leupeptin 20 μM every two hours; for sarkosyl-insoluble Tau in primary WT mouse neurons: iBEp 1 μM, IgG-Epox […]
# primary mouse neurons = assay: Intracellular metabolite extraction from treated neurons; assay type: in vitro ADME; settings: DIV14 cortical neurons, extracted intracellular metabolites, 1 pg limit of detection
# [4] = system: Tau paired helical filaments; assay: Electron microscopy of sarkosyl-insoluble fractions of injected hippocampi; assay type: in vivo, mouse; settings: hTau-KI mice, 72 hours after injection
# [5] = system: intracellular ubiquitin conjugates and p62; assay: Immunoblots of ubiquitin conjugates and p62 in primary neurons; assay type: cell-based, mouse; settings: primary WT neurons, immunoblot
# [6] = In vivo hippocampal injection dose-ranging; parameters: species or system mouse
# sarkosyl-insoluble Tau [7] = assay: Sarkosyl fractionation of hippocampi after stereotactic injection; assay type: in vivo, mouse
# [8] = molecular target: catalytic proteasome subunits (Mus musculus, UniProt O55234+P70195+Q60692); assay type: binding; settings: for targets bound (streptavidin enrichment / biotin pull-down, LC/MS): primary mouse neurons and mouse brain, Table S1
# [9] = system: ubiquitin-proteasome reporter GFPu in primary hippocampal neurons; assay: GFPu degradation assay; assay type: cell-based, mouse; settings: DIV14 primary neurons, 1 μM, 12-hour incubation
# How it was run: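 Primary hippocampal neurons on coverslips co-transfected at DIV7 or DIV8 with Ub-G76V-GFP (0.5 μg/coverslip) and mCherry (0.1 μg/coverslip) using lipofectamine 2000, 4 h at 37 °C. At DIV14, 1 μM test compound for 12 h, then fixed and processed for immunocytochemistry. GFP+ cells counted per 100 cells; n=6 regions imaged per replicate, N=3 biological replicates.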
# [10] = system: β-sheet containing aggregates; assay: Thioflavin S staining after stereotactic hippocampal injection; assay type: in vivo, mouse; settings: hTau-KI mice, 72 hours, relative to contralateral controls
# Tau phosphorylation = assay: Quantitative phosphoproteomics of treated primary neurons; assay type: cell-based; settings: primary mouse neurons; sites correspond to human S202, T205, T217, S404
# Proteasome subunit β5 = Proteasome subunit β5 (Homo sapiens, UniProt P28074); assay: Proteasome subunit β5 activity assay; assay type: biochemical
# [11] = system: surface Lrp1, GluR1 and neuroproteasomes; assay: Surface biotinylation of primary neurons treated with RAP; assay type: cell-based; settings: primary mouse neurons
# How it was run: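 Neurons were washed in cold PBSCM pH 8.0 and labelled with 0.5 mg/mL Sulfo-NHS-LC-Biotin in PBSCM, 4°C for 10 min. Labelling quenched with 50 mM glycine, two 10-min incubations at 4°C.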
# [12] = system: neuroproteasome activity and sarkosyl-insoluble Tau; assay type: cell-based, mouse; settings: primary WT neurons treated with RAP and a dose curve of iBEp
molecule,measurement,setting,value
"CC[C@H](C)[C@H](NC(=O)[C@H]([C@@H](C)CC)N(C)C(C)=O)C(=O)N[C@H](C(=O)N[C@@H](CC(C)C)C(=O)[C@@]1(C)CO1)[C@@H](C)O [Epoxomicin, reference compound]",Tau phosphorylation at S202/T205 (AT8) in hippocampi of hTau-KI mice,[1],No Tau S202/T205 phosphorylation was detectable
same,Tau phosphorylation at S202/T205 in primary neurons,[2],No Tau S202/T205 phosphorylation was detectable
same,Tau aggregation (sarkosyl-insoluble Tau) in primary neurons,sarkosyl-insoluble Tau [3],does not
same,permeability into primary mouse neurons by LC/MS-based metabolite profiling,primary mouse neurons,peak in Epox treated cells corresponds to Epoxomicin
Biotin-PEG24-Epoxomicin [iBEp],Tau phosphorylation at S202/T205 (AT8) in hippocampi of hTau-KI mice,[1],significantly elevated
same,filaments in sarkosyl-insoluble fractions by negative stain EM,[4],Twisted filaments which resembled paired helical filaments (PHFs) were readily apparent
same,Tau phosphorylation at S202/T205 in primary neurons,[2],significantly elevated
same,increase of total intracellular ubiquitin conjugates or p62 levels,[5],lack of both markers
same,adverse physiological effects at selected concentration,[6]; 6.4 μM,without causing observable adverse physiological effects
same,inhibition of membrane-fraction proteasomes in vivo,[6]; 6.4 μM,detectable inhibition of membrane-fraction proteasomes
same,concentration inducing seizure activity,"[6]; 2 μL, mice",exceeding 12 μM
same,Tau aggregation (sarkosyl-insoluble Tau) in primary neurons,sarkosyl-insoluble Tau [3],induces Tau aggregation
same,sarkosyl-insoluble Tau in primary WT mouse neurons,sarkosyl-insoluble Tau [3]; immunoblot,significant increase
same,sarkosyl-insoluble Tau in hippocampi from hTau-KI mice,"sarkosyl-insoluble Tau [7]; 2 μL of 6.4 μM into CA1, 72 hours, contralateral IIT-PEG24-Biotin, N=6",significant increase
same,sarkosyl-insoluble Tau signal in hippocampi from Tau-KO mice,"sarkosyl-insoluble Tau [7]; stereotactic injection, contralateral DMSO, N=3",no detectable signal
same,"targets bound (streptavidin enrichment / biotin pull-down, LC/MS)",[8],selectively targets catalytic proteasome subunits
same,bands differentially labeled versus DMSO (streptavidin blot),[8]; primary neurons treated 12 hours,only three bands differentially labeled
same,accumulation of the ubiquitin-proteasome reporter GFPu,[9],did not cause accumulation
same,ThioS staining in CA1 region of hippocampi,[10],strong increase
same,"Tau phosphorylation sites with time-dependent increase, of identified sites",Tau phosphorylation,4 of 26
Biotin-PEG24-IleIleThr,sarkosyl-insoluble Tau in primary WT mouse neurons,sarkosyl-insoluble Tau [3]; immunoblot,No such signal
Sulfo-MG132 [SulfoMG],activity as proteasome inhibitor,"Proteasome subunit β5; dose curve, Suc-LLVY-AMC (Extended Data Fig. 3g)",active
same,potency relative to MG132,"Proteasome subunit β5; proteasome, calpain and cathepsin L activity assays (Extended Data Fig. 3g,h)",less potent than MG132
same,sarkosyl-insoluble hTau in primary hTau-KI neurons,"sarkosyl-insoluble Tau [3]; 1 μM, immunoblot",induces similar partitioning of hTau into the sarkosyl-insoluble fraction as iBEp
same,Tau aggregation (sarkosyl-insoluble Tau) in primary neurons,sarkosyl-insoluble Tau [3],induces Tau aggregation
same,"targets bound (streptavidin enrichment / biotin pull-down, LC/MS)",[8],the catalytic proteasome subunits as well as some off-targets of MG132
"RAP: pan-ApoE receptor antagonist, Receptor-associated protein (protein, UniProt P30533 35-357, looked up) Alpha-2-macroglobulin …: YSREKNQPKPSPKRESGEEFRMEKLNQLWEKAQRLHLPPVRLAELHADLKIQERDELAWKKLKLDGLDEDGEKEARLIRNLNVILAKYGLDGKKDARQVTSNSLSGTQEDGLDDPRLEKLWHKAKTSGKFSGEELDKLWREFLHHKEKVHEYNVLLETLSRTEEIHENVISPSDLSDIKGSVLHSRHTELKEKLRSINQGLDRLRRVSHQGYSTEAEFEEPRVIDLWDLAQSANLTDKELEAFREELKHFEAKIEKHNHYQKQLEIAHEKLRHAESVGDGERVSRSREKHALLEGRTKELGYTVKKHLQDLSGRISRARHNEL",surface GluR1,[11],without modifying
same,surface abundance of neuroproteasomes,[11],reduced
same,surface localization of Lrp1,[11],rapidly decreased
same,susceptibility of neurons to Tau aggregation,[12],renders neurons more susceptible to Tau aggregation
